Experiments:
[1] = biological target: T1, Thromboxane-A synthase (Homo sapiens, UniProt P24557); test: In vitro inhibition of thromboxane A2 synthetase from human platelets.
T1 sequence (P24557 whole entry): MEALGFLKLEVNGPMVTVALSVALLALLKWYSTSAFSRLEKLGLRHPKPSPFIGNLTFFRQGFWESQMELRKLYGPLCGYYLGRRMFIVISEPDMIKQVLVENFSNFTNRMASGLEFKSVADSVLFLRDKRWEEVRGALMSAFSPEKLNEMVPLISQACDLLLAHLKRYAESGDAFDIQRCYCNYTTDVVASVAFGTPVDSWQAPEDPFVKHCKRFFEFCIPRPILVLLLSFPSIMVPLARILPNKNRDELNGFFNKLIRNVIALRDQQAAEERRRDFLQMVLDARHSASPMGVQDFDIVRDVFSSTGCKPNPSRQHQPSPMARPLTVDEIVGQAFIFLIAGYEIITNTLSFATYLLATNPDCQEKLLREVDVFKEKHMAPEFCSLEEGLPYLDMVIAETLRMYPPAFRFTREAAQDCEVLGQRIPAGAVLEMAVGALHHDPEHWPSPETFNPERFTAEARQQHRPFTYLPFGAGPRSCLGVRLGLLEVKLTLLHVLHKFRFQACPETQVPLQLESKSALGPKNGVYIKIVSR
How it was run: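 Human platelet microsomal Tx synthetase, mixed with solubilized partially purified sheep seminal vesicle PGH2 synthetase to make endoperoxide in situ from [1-14C]arachidonic acid (2 nmol). Buffer 0.1 M Tris-HCl pH 7.5 with tryptophan 5 mM and hemoglobin 0.2 μM; 30 min, 37 °C. PGE2 reduced; TLC, scintillation counting. IC50 read graphically as 50% fall in TxB2/PGF2(α+β) count ratio; mean of ≥2 experiments.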

[2] = Partition coefficient (logP); assay type: physicochemical; conditions: octanol/water
[3] = biological target: T1, Thromboxane-A synthase; test: In vitro inhibitory activity against thromboxane A2 synthetase with lysed human platelets as the enzyme source.
How it was run: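 Crude microsomal Tx synthetase from human platelets plus partially purified sheep seminal vesicle PGH2 synthetase forming endoperoxide in situ from [1-14C]arachidonic acid (4 μM); 0.1 M Tris-HCl pH 7.5, 5 mM tryptophan, 0.2 μM hemoglobin; 30 min, 37 °C. PGE2 reduced to PGF2(α+β); products separated by TLC and counted by scintillation. IC50 read graphically at 50% of control TxB2/PGF2(α+β) count ratio; mean of ≥2 experiments.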

[4] = biological target: Prostacyclin synthase (Bos taurus); test: In vitro inhibitory activity against prostacyclin synthetase
[5] = biological target: Cyclooxygenase (Ovis aries); test: In vitro inhibitory activity against Prostaglandin G/H synthase

| Compound | IC50 [1] | also measured |
| --- | --- | --- |
| O=C(O)/C=C/CCCc1cccc2cncn12 | 4.8 nM |  |
| O=C(O)/C=C/CCCCCc1cccc2cncn12 | 40 nM |  |
| O=C(O)CCCCc1ccc2cncn2c1 | 3300 nM |  |
| Cc1ncc2cccc(CCCCCC(=O)O)n12 | 25000 nM |  |
| NC(=O)CCCCCc1cccc2cncn12 | 77 nM |  |
| C/C(=C\CCCCCc1cccc2cncn12)C(=O)O | 19 nM |  |
| CNC(=O)CCCCCc1cccc2cncn12 | 270 nM |  |
| O=C(O)CCCCc1cccc2cncn12 | 41 nM | logP [2]: 0.7 |
| CCCCCCCc1cccc2cncn12 | 3300 nM |  |
| O=C(O)CCCCc1ccn2cncc2c1 | 4700 nM |  |
| O=C(CCCCCc1cccc2cncn12)NO | 20 nM |  |
| O=C(O)CCCCCCc1cccc2cncn12 | 5.2 nM | logP [2]: 1.54 |
| CCOC(=O)CCCCCc1cccc2cncn12 | 330 nM |  |
| O=C(O)/C=C/C=C/c1cccc2cncn12 | 28 nM |  |
| O=C(O)CCCCc1cccn2cncc12 | 390 nM |  |
| O=C(O)CCCCCCCc1cccc2cncn12 | 21 nM | logP [2]: 2.01 |
| OCCCCCCc1cccc2cncn12 | 280 nM |  |
| CN(C)C(=O)CCCCCc1cccc2cncn12 | 550 nM |  |
| c1cc(CCCCc2nnn[nH]2)n2cncc2c1 | 11 nM |  |
| c1cc(CCCCCc2nnn[nH]2)n2cncc2c1 | 19 nM |  |
| N#CCCCCCc1cccc2cncn12 | 630 nM |  |
| O=C(O)CCCCCc1cccc2cncn12 [PIRMAGREL] |  | IC50 [3]: 3.2 nM; IC50 [4]: 100000 nM; IC50 [5]: 10000 nM; logP [2]: 1.1 |

From ChEMBL document CHEMBL1122885, “Imidazo[1,5-a]pyridines: a new class of thromboxane A2 synthetase inhibitors” (J Med Chem, 1985)
